{"source": "ChEMBL document CHEMBL1125474", "about": "“Comparative molecular field analysis of anticoccidial triazines” (J Med Chem, 1992)", "test_system": "Eimeria tenella", "test": "Minimum effective concentration for anti-coccidial activity against […] coccidian parasite Eimeria tenella in chicks expressed as mmol/kg of feed", "format": "functional", "in_short": "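Chicks kept on feed containing test drug, then challenged with *Eimeria tenella* oocysts. Activity is scored as the degree of lesion control in the ceca of treated, challenged birds. The lowest feed concentration that controls lesions is taken as the MEC. Values are usually reproducible within one 2-fold dilution (±0.3 in log(1/MEC)).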", "data": [{"compound": "O=c1cnn(-c2ccc(F)c(C(F)(F)F)c2)c(=O)[nH]1", "values": [{"measurement": "Log 1/MEC", "result": 1.26}]}, {"compound": "O=c1cnn(-c2ccc(S(=O)(=O)c3ccc(Cl)cc3)cc2)c(=O)[nH]1", "values": [{"measurement": "Log 1/MEC", "result": 1.96}]}, {"compound": "O=c1cnn(-c2ccccc2)c(=O)[nH]1", "values": [{"measurement": "Log 1/MEC", "result": -0.42}]}, {"compound": "Cc1cc(-n2ncc(=O)[nH]c2=O)cc(Cl)c1Sc1ccc(Cl)cc1", "values": [{"measurement": "Log 1/MEC", "result": 3.28}]}, {"compound": "Cc1cc(C)cc(-n2ncc(=O)[nH]c2=O)c1", "values": [{"measurement": "Log 1/MEC", "result": 0.86}]}, {"compound": "Cc1cc(-n2ncc(=O)[nH]c2=O)ccc1Oc1ccc(Cl)cc1Cl", "values": [{"measurement": "Log 1/MEC", "result": 1.69}]}, {"compound": "Cc1cc(-n2ncc(=O)[nH]c2=O)cc(C)c1S(=O)(=O)c1ccc(Cl)cc1", "values": [{"measurement": "Log 1/MEC", "result": 2.59}]}, {"compound": "C[C@@](C#N)(c1ccc(Cl)cc1)c1c(Cl)cc(-n2ncc(=O)[nH]c2=O)cc1Cl", "values": [{"measurement": "Log 1/MEC", "result": 2.62}]}, {"compound": "O=c1cnn(-c2ccc(S(=O)(=O)c3ccccc3)cc2)c(=O)[nH]1", "values": [{"measurement": "Log 1/MEC", "result": 1.04}]}, {"compound": "COc1c(Cl)cc(-n2ncc(=O)[nH]c2=O)cc1Cl", "values": [{"measurement": "Log 1/MEC", "result": 0.06}]}, {"compound": "CS(=O)(=O)c1ccc(-n2ncc(=O)[nH]c2=O)cc1", "values": [{"measurement": "Log 1/MEC", "result": -0.27}]}, {"compound": "Cc1cc(-n2ncc(=O)[nH]c2=O)cc(C)c1[S+]([O-])c1ccc(Cl)cc1", "note": "(stereo not drawn)", "values": [{"measurement": "Log 1/MEC", "result": 2.58}]}, {"compound": "CCN(C)S(=O)(=O)c1ccc(Oc2c(C)cc(-n3ncc(=O)[nH]c3=O)cc2Cl)c(Cl)c1", "values": [{"measurement": "Log 1/MEC", "result": 2.11}]}, {"compound": "Cc1cc(-n2ncc(=O)[nH]c2=O)cc(Cl)c1S(=O)(=O)N(C)C", "values": [{"measurement": "Log 1/MEC", "result": 0.76}]}, {"compound": "Cc1cc(-n2ncc(=O)[nH]c2=O)ccc1Oc1ccc(Cl)cc1", "values": [{"measurement": "Log 1/MEC", "result": 0.74}]}, {"compound": "O=c1cnn(-c2ccc(Cl)c(C(F)(F)F)c2)c(=O)[nH]1", "values": [{"measurement": "Log 1/MEC", "result": 1.56}]}, {"compound": "Cc1cc(-n2ncc(=O)[nH]c2=O)ccc1Oc1ccc(S(C)(=O)=O)cc1", "values": [{"measurement": "Log 1/MEC", "result": 1.97}]}, {"compound": "CC(C)(C)c1ccc(Sc2ccc(-n3ncc(=O)[nH]c3=O)cc2Cl)cc1", "values": [{"measurement": "Log 1/MEC", "result": 0.51}]}, {"compound": "O=c1cnn(-c2ccc(S(=O)(=O)c3ccc(Cl)cc3)c(Cl)c2)c(=O)[nH]1", "values": [{"measurement": "Log 1/MEC", "result": 2.3}]}, {"compound": "Cc1cc(-n2ncc(=O)[nH]c2=O)cc(Cl)c1Oc1ccc(S(=O)(=O)NC2CC2)cc1Cl", "values": [{"measurement": "Log 1/MEC", "result": 1.51}]}, {"compound": "O=c1cnn(-c2ccc(S(=O)(=O)N3CCOCC3)c(Cl)c2)c(=O)[nH]1", "values": [{"measurement": "Log 1/MEC", "result": 1.09}]}, {"compound": "Cc1cc(-n2ncc(=O)[nH]c2=O)ccc1C(O)c1ccccc1", "note": "(stereo not drawn)", "values": [{"measurement": "Log 1/MEC", "result": 1.01}]}, {"compound": "CSc1ccc(Oc2ccc(-n3ncc(=O)[nH]c3=O)cc2C)cc1", "values": [{"measurement": "Log 1/MEC", "result": 2.23}]}, {"compound": "Cc1cc(-n2ncc(=O)[nH]c2=O)cc(Cl)c1Oc1ccc(Cl)cc1", "values": [{"measurement": "Log 1/MEC", "result": 1.98}]}, {"compound": "N#CC(c1ccc(Cl)cc1)c1c(Cl)cc(-n2ncc(=O)[nH]c2=O)cc1Cl", "note": "(stereo not drawn) [DICLAZURIL]", "values": [{"measurement": "Log 1/MEC", "result": 3.61}]}, {"compound": "O=c1cnn(-c2ccc([N+](=O)[O-])cc2)c(=O)[nH]1", "values": [{"measurement": "Log 1/MEC", "result": -0.03}]}, {"compound": "O=c1cnn(-c2ccc(Oc3ccc(Cl)cc3Cl)c(Cl)c2)c(=O)[nH]1", "values": [{"measurement": "Log 1/MEC", "result": 1.71}]}, {"compound": "O=c1cnn(-c2ccc(Oc3ccc4cc(Br)ccc4c3)c(Cl)c2)c(=O)[nH]1", "values": [{"measurement": "Log 1/MEC", "result": 1.77}]}, {"compound": "Cc1cc(-n2ncc(=O)[nH]c2=O)cc(Cl)c1S(=O)(=O)N1CCSCC1", "values": [{"measurement": "Log 1/MEC", "result": 0.53}]}, {"compound": "CCc1cc(-n2ncc(=O)[nH]c2=O)cc(C)c1Sc1ccc(Cl)cc1", "values": [{"measurement": "Log 1/MEC", "result": 0.79}]}, {"compound": "N#C[C@H](c1ccc(Cl)cc1)c1c(Cl)cc(-n2ncc(=O)[nH]c2=O)cc1Cl", "values": [{"measurement": "Log 1/MEC", "result": 3.61}]}, {"compound": "CSc1ccc(Oc2c(C)cc(-n3ncc(=O)[nH]c3=O)cc2C)cc1C", "values": [{"measurement": "Log 1/MEC", "result": 2.27}]}, {"compound": "O=c1cnn(-c2cccc(Cl)c2)c(=O)[nH]1", "values": [{"measurement": "Log 1/MEC", "result": 0.25}]}, {"compound": "O=c1cnn(-c2cc(Cl)cc(Cl)c2)c(=O)[nH]1", "values": [{"measurement": "Log 1/MEC", "result": 1.81}]}, {"compound": "O=c1cnn(-c2cc(I)cc(I)c2)c(=O)[nH]1", "values": [{"measurement": "Log 1/MEC", "result": 1.17}]}, {"compound": "O=c1cnn(-c2cc(Cl)c(S(=O)(=O)N3CCOCC3)c(Cl)c2)c(=O)[nH]1", "values": [{"measurement": "Log 1/MEC", "result": 1.13}]}, {"compound": "O=c1cnn(-c2cc(Cl)c(Sc3ccc(Cl)cc3)c(Cl)c2)c(=O)[nH]1", "values": [{"measurement": "Log 1/MEC", "result": 3.3}]}, {"compound": "Cc1cc(-n2ncc(=O)[nH]c2=O)cc(Cl)c1Oc1ccc(C(C)O)cc1", "note": "(stereo not drawn)", "values": [{"measurement": "Log 1/MEC", "result": 2.27}]}, {"compound": "COc1cc(OC)cc(-n2ncc(=O)[nH]c2=O)c1", "values": [{"measurement": "Log 1/MEC", "result": -0.3}]}, {"compound": "COc1cc(-n2ncc(=O)[nH]c2=O)cc(OC)c1OC", "values": [{"measurement": "Log 1/MEC", "result": -0.55}]}, {"compound": "CSc1ccc(Oc2c(C)cc(-n3ncc(=O)[nH]c3=O)cc2C)cc1", "values": [{"measurement": "Log 1/MEC", "result": 2.25}]}, {"compound": "CS(=O)(=O)c1c(Cl)cc(-n2ncc(=O)[nH]c2=O)cc1Cl", "values": [{"measurement": "Log 1/MEC", "result": 0.13}]}, {"compound": "Cc1cc(-n2ncc(=O)[nH]c2=O)cc(C)c1S(=O)(=O)N1CCOCC1", "values": [{"measurement": "Log 1/MEC", "result": 1.39}]}, {"compound": "O=c1cnn(-c2ccc(Oc3ccccc3)cc2)c(=O)[nH]1", "values": [{"measurement": "Log 1/MEC", "result": -0.25}]}, {"compound": "O=c1cnn(-c2ccc(S(=O)(=O)N3CCC(O)CC3)c(Cl)c2)c(=O)[nH]1", "values": [{"measurement": "Log 1/MEC", "result": -0.11}]}, {"compound": "O=c1cnn(-c2ccc(Sc3ccc(Cl)cc3)c(Cl)c2)c(=O)[nH]1", "values": [{"measurement": "Log 1/MEC", "result": 2.26}]}, {"compound": "O=c1cnn(-c2cc(Cl)c(S(=O)(=O)c3ccc(Cl)cc3)c(Cl)c2)c(=O)[nH]1", "values": [{"measurement": "Log 1/MEC", "result": 2.94}]}, {"compound": "O=c1cnn(-c2ccc(Cc3ccc(Cl)cc3)c(Cl)c2)c(=O)[nH]1", "values": [{"measurement": "Log 1/MEC", "result": 1.64}]}, {"compound": "CC(=O)c1ccc(Sc2c(C)cc(-n3ncc(=O)[nH]c3=O)cc2Cl)cc1", "values": [{"measurement": "Log 1/MEC", "result": 3.19}]}, {"compound": "O=c1cnn(-c2ccc(C(O)c3ccc(Cl)cc3)c(Cl)c2)c(=O)[nH]1", "note": "(stereo not drawn)", "values": [{"measurement": "Log 1/MEC", "result": 2.26}]}, {"compound": "Cc1cc(-n2ncc(=O)[nH]c2=O)cc(Cl)c1S(=O)(=O)c1ccc(Cl)cc1", "values": [{"measurement": "Log 1/MEC", "result": 1.71}]}, {"compound": "O=c1cnn(-c2ccc(Sc3ccc4ccccc4c3)c(Cl)c2)c(=O)[nH]1", "values": [{"measurement": "Log 1/MEC", "result": 0.48}]}, {"compound": "O=c1cnn(-c2ccc(Oc3ccc(I)cc3)c(Cl)c2)c(=O)[nH]1", "values": [{"measurement": "Log 1/MEC", "result": 1.77}]}, {"compound": "O=C1c2ccccc2CSc2cc(-n3ncc(=O)[nH]c3=O)ccc21", "values": [{"measurement": "Log 1/MEC", "result": 1.04}]}, {"compound": "CSc1ccc(Oc2ccc(-n3ncc(=O)[nH]c3=O)cc2Cl)cc1", "values": [{"measurement": "Log 1/MEC", "result": 1.98}]}, {"compound": "O=c1cnn(-c2cccc(C(F)(F)F)c2)c(=O)[nH]1", "values": [{"measurement": "Log 1/MEC", "result": 0.93}]}, {"compound": "O=c1cnn(-c2ccc(Cl)c(Cl)c2)c(=O)[nH]1", "values": [{"measurement": "Log 1/MEC", "result": 0.63}]}, {"compound": "O=c1cnn(-c2ccc(S(=O)(=O)c3ccc(Br)cc3)cc2)c(=O)[nH]1", "values": [{"measurement": "Log 1/MEC", "result": 1.71}]}, {"compound": "O=c1cnn(-c2ccc(Br)c(C(F)(F)F)c2)c(=O)[nH]1", "values": [{"measurement": "Log 1/MEC", "result": 1.35}]}, {"compound": "N#Cc1cccc(-n2ncc(=O)[nH]c2=O)c1", "values": [{"measurement": "Log 1/MEC", "result": 0.85}]}, {"compound": "CC(=O)c1ccc(Oc2c(C)cc(-n3ncc(=O)[nH]c3=O)cc2Cl)cc1", "values": [{"measurement": "Log 1/MEC", "result": 2.27}]}, {"compound": "Cc1cc(Cl)cc(-n2ncc(=O)[nH]c2=O)c1", "values": [{"measurement": "Log 1/MEC", "result": 1.2}]}, {"compound": "O=c1cnn(-c2cc(Cl)c(Cc3ccc(Cl)cc3)c(Cl)c2)c(=O)[nH]1", "values": [{"measurement": "Log 1/MEC", "result": 3.18}]}, {"compound": "Cc1cc(-n2ncc(=O)[nH]c2=O)cc(C)c1C(=O)c1ccc(Cl)cc1", "values": [{"measurement": "Log 1/MEC", "result": 1.38}]}, {"compound": "O=c1cnn(-c2ccc(S(=O)(=O)N3CCCCC3)c(Cl)c2)c(=O)[nH]1", "values": [{"measurement": "Log 1/MEC", "result": 0.17}]}, {"compound": "O=C(c1ccc(Cl)cc1)c1c(Cl)cc(-n2ncc(=O)[nH]c2=O)cc1Cl", "values": [{"measurement": "Log 1/MEC", "result": 2.9}]}, {"compound": "Cc1cc(-n2ncc(=O)[nH]c2=O)cc(C)c1Sc1ccc(Cl)cc1", "note": "[TIAZURIL]", "values": [{"measurement": "Log 1/MEC", "result": 2.86}]}, {"compound": "Cc1cc(-n2ncc(=O)[nH]c2=O)ccc1Oc1ccc(Br)cc1", "values": [{"measurement": "Log 1/MEC", "result": 1.7}]}]}
